B1: Osa-1-4 twister ribozyme (parent)
chain: CCGCCUAACACUGCCAAUGCCGGUCCCAAGCCCGGAUAAAAGUGGAGGGGGCGG

Variants of: B1
Test: self-cleavage, relative activity (ratio to wild type); higher = more cleavage; co-transcriptional
Summary of the method: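 The 48 positions downstream of the cleavage site in a 54-nucleotide Oryza sativa twister ribozyme template were synthesised at 97 % wild-type base and 1 % of each other base. The template was transcribed in vitro at 37 °C for 2 h, with self-cleavage allowed during transcription. Reads with or without upstream sequence after deep sequencing marked cleavage status, and relative activity is fraction cleaved normalised to wild type.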

Point of comparison: CCGCCUAACACUACCAAUGCCGGUCCCAACCCCGGAUAAAAGUGGAGGGGGCGG [G13A G30C], self-cleavage 0.02. Against it:
- CCGCCUAACACUACCAAUGCCGGUCCCAAGCCCUGAUAAAAGUGGAGGGGGCGG [G13A G34U] — higher, 0.05
- CCGCCUAACACUACCAAUGCCGGUCCCAAGCCCCGAUAAAAGUGGAGGGGGCGG [G13A G34C] — higher, 0.05
- CCGCCUAACACUACCAAUGCCGGUCCCAAGCCCAGAUAAAAGUGGAGGGGGCGG [G13A G34A] — higher, 0.09
- CCGCCUAACACUACCAAUGCCGGUCCCAAGCCCGGAUAAAAGUUGAGGGGGCGG [G13A G44U] — higher, 0.07
- CCGCCUAACACUACCAAUGCCGGUCCCAAGCCCGGAUAAAAGUAGAGGGGGCGG [G13A G44A] — higher, 0.05
- CCGCCUAACACUACCAAUGCCGGUCCCAAGCCCGGAUAAAAGUCGAGGGGGCGG [G13A G44C] — higher, 0.08
- CCGCCUAACACUACCAAUGCCGAUCCCAAGCCCGGAUAAAAGUGGAGGGGGCGG [G13A G23A] — higher, 0.04
- CCGCCUAACACUACCAAUGCCGUUCCCAAGCCCGGAUAAAAGUGGAGGGGGCGG [G13A G23U] — the same, 0.02
- CCGCCUAACACUACCAAUGCCGCUCCCAAGCCCGGAUAAAAGUGGAGGGGGCGG [G13A G23C] — the same, 0.02
- CCGCCUAACACUACCAAUGCCGGUCCCAAACCCGGAUAAAAGUGGAGGGGGCGG [G13A G30A] — higher, 0.03
- CCGCCUAACACUACCAAUGCCGGUCCCAAUCCCGGAUAAAAGUGGAGGGGGCGG [G13A G30U] — the same, 0.02
- CCGCCUAACACUACCAAUGCCGGUCCCAAGCCCGCAUAAAAGUGGAGGGGGCGG [G13A G35C] — higher, 0.05
- CCGCCUAACACUACCAAUGCCGGUCCCAAGCCCGAAUAAAAGUGGAGGGGGCGG [G13A G35A] — higher, 0.12
- CCGCCUAACACUACCAAUGCCGGUCCCAAGCCCGUAUAAAAGUGGAGGGGGCGG [G13A G35U] — higher, 0.08
- CCGCCUAACACGGCCAAUGCCGGUCCCAAGCCCGGAUAAAAGUGGAGGGGGCGG [U12G] — higher, 0.55
- CCGCCUAACACUACCAAUGCCGGUCCCAAGCCCGGAUAAAAGUGGAAGGGGCGG [G13A G47A] — higher, 0.04
- CCGCCUAACACUACCAAUGCCGGUCCCAAGCCCGGAUAAAAGUGGACGGGGCGG [G13A G47C] — higher, 0.03
- CCGCCUAACACUACCAAUGCCGGUCCCAAGCCCGGAUAAAAGUGGAUGGGGCGG [G13A G47U] — higher, 0.03
- CCGCCUAACACUACCAAUGCCGGUCCCAAGCCCGGAUAAAAGUGCAGGGGGCGG [G13A G45C] — the same, 0.02
- CCGCCUAACACUACCAAUGCCGGUCCCAAGCCCGGAUAAAAGUGUAGGGGGCGG [G13A G45U] — the same, 0.02
- CCGCCUAACACUACCAAUGCCGGUCCCAAGCCCGGAUAAAAGUGAAGGGGGCGG [G13A G45A] — higher, 0.03
- CCGCCUAACACGGCCAAUGCCGGGCCCAAGCCCGGAUAAAAGUGGAGGGGGCGG [U12G U24G] — higher, 0.04
- CCGCCUAACACGGCCAAUGCCGGACCCAAGCCCGGAUAAAAGUGGAGGGGGCGG [U12G U24A] — higher, 0.05
- CCGCCUAACACGGCCAAUGCCGGCCCCAAGCCCGGAUAAAAGUGGAGGGGGCGG [U12G U24C] — higher, 0.04
- CCGCCUAACACUACCAAUGCCGGUCCCAAGCCCGGAUAAAAGUGGAGUGGGCGG [G13A G48U] — the same, 0.02
- CCGCCUAACACUACCAAUGCCGGUCCCAAGCCCGGAUAAAAGUGGAGAGGGCGG [G13A G48A] — higher, 0.03
- CCGCCUAACACUACCAAUGCCGGUCCCAAGCCCGGAUAAAAGUGGAGCGGGCGG [G13A G48C] — higher, 0.03
- CCGCCUAACACUACCAAUGCCGGUCCCAAGCCCGGAUAAAAGUGGAGGAGGCGG [G13A G49A] — higher, 0.03
- CCGCCUAACACGGCCAAUGCCGGUCCCAAGCCCGGACAAAAGUGGAGGGGGCGG [U12G U37C] — higher, 0.55
- CCGCCUAACACGGCCAAUGCCGGUCCCAAGCCCGGAGAAAAGUGGAGGGGGCGG [U12G U37G] — higher, 0.52
- CCGCCUAACACGGCCAAUGCCGGUCCCAAGCCCGGAAAAAAGUGGAGGGGGCGG [U12G U37A] — higher, 0.6
- CCGCCUAACACUACCAAUACCGGUCCCAAGCCCGGAUAAAAGUGGAGGGGGCGG [G13A G19A] — higher, 0.08
- CCGCCUAACACUACCAAUUCCGGUCCCAAGCCCGGAUAAAAGUGGAGGGGGCGG [G13A G19U] — higher, 0.04
- CCGCCUAACACUACCAAUCCCGGUCCCAAGCCCGGAUAAAAGUGGAGGGGGCGG [G13A G19C] — higher, 0.03
- CCGCCUAACACUACCAAUGCCGGUCCCAAGCCCGGAUAAAAGUGGAGGGGGCGG [G13A] — higher, 0.17
- CCGCCUAACACGGCCAAGGCCGGUCCCAAGCCCGGAUAAAAGUGGAGGGGGCGG [U12G U18G] — higher, 0.59
- CCGCCUAACACGGCCAACGCCGGUCCCAAGCCCGGAUAAAAGUGGAGGGGGCGG [U12G U18C] — higher, 0.28
- CCGCCUAACACGGCCAAAGCCGGUCCCAAGCCCGGAUAAAAGUGGAGGGGGCGG [U12G U18A] — higher, 0.39
- CCGCCUAACACCGCCAAUGCCGGUCCCAAGCCCGGAUAAAAGGGGAGGGGGCGG [U12C U43G] — higher, 0.09
- CCGCCUAACACUACCAAUGCCGGUCCCAAGCCCGGAUAAAAAUGGAGGGGGCGG [G13A G42A] — higher, 0.05
- CCGCCUAACACUACCAAUGCCGGUCCCAAGCCCGGAUAAAAUUGGAGGGGGCGG [G13A G42U] — the same, 0.02
- CCGCCUAACACUACCAAUGCCGGUCCCAAGCCCGGAUAAAACUGGAGGGGGCGG [G13A G42C] — higher, 0.04
- CCGCCUAACACGGCCAAUGCCGGUCCCAAGCCCGGAUAAAAGAGGAGGGGGCGG [U12G U43A] — higher, 0.08
- CCGCCUAACACGGCCAAUGCCGGUCCCAAGCCCGGAUAAAAGCGGAGGGGGCGG [U12G U43C] — higher, 0.08
- CCGCCUAACACGGCCAAUGCCGGUCCCAAGCCCGGAUAAAAGGGGAGGGGGCGG [U12G U43G] — higher, 0.1
- CCGCCUAACACUACCAAUGCCAGUCCCAAGCCCGGAUAAAAGUGGAGGGGGCGG [G13A G22A] — higher, 0.07
- CCGCCUAACACUACCAAUGCCUGUCCCAAGCCCGGAUAAAAGUGGAGGGGGCGG [G13A G22U] — higher, 0.04
- CCGCCUAACACUACCAAUGCCCGUCCCAAGCCCGGAUAAAAGUGGAGGGGGCGG [G13A G22C] — higher, 0.03

From the RNAGym collection of RNA variant scans (doi:10.1002/anie.201605470)
